The source made the active and inactive calls. The rule behind the calls is not given here.
Assays:
[1] = target: Dual specificity protein kinase CLK2 (Homo sapiens, UniProt P49760); assay: Inhibition of human CLK2 incubated for 2 hrs
L02 = assay: Cytotoxicity against human L02 cells assessed as reduction in cell viability incubated for 72 hrs by MTT assay; assay type: cell-based; details: L02, 72 h
In short: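 About 5 × 10³ cells/well, seeded overnight at 37 °C, 5% CO₂, in DMEM or RPMI-1640 with 10% FBS and antibiotics. DMSO-dissolved compounds diluted in medium, exposure 72 h.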

[2] = target: T1, Aldehyde dehydrogenase 1A1 (Homo sapiens) (UniProt P00352); assay: Inhibition of ALDH1A1 in human HCT116 cells at 20 uM after 24 hrs by aldefluor staining based fluorescence analysis; assay type: cell-based; details: HCT-116
T1 sequence (whole entry): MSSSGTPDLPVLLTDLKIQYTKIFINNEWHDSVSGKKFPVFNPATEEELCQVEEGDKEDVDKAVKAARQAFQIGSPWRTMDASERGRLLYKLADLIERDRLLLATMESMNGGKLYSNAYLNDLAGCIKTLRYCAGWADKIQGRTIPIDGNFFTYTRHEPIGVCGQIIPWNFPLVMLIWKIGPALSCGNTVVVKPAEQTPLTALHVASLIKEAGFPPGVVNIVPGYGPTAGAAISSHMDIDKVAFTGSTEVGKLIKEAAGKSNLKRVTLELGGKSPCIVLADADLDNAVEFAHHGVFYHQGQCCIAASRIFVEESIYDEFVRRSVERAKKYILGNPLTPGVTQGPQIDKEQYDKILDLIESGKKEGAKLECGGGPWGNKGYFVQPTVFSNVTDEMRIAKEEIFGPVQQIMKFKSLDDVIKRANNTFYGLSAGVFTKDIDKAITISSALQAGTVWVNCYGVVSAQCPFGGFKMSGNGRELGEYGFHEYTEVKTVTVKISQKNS
In short: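 HCT-116 cells, 2 × 10⁵/well, grown overnight at 37 °C, 5% CO₂, then treated 24 h (vehicle DMSO). Aldefluor staining read in FITC channel by FACS for proportion of ALDH⁺ cells; DEAB-pretreated cells set baseline fluorescence.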

HCT-116 [3] = assay: Induction of apoptosis in human HCT116 cells assessed as necrotic cells at 5 uM after 24 hrs by annexin V-FITC/propidium iodide staining based flow cytometry (reference value: 5.6%); assay type: functional
HCT-116 [4] = assay: Induction of apoptosis in human HCT116 cells assessed as viable cells at 20 uM after 24 hrs by annexin V-FITC/propidium iodide staining based flow cytometry (reference value: 88.3%); assay type: functional; details: read-out: Activity
HCT-116 [5] = assay: Induction of apoptosis in human HCT116 cells assessed as early apoptotic cells at 20 uM after 24 hrs by annexin V-FITC/propidium iodide staining based flow cytometry (reference value: 1%); assay type: functional
HCT-116 [6] = assay: Induction of apoptosis in human HCT116 cells assessed as increase in Bax protein expression at 20 uM incubated for 24 hrs by Western blot analysis; assay type: functional, cell-based
In short: (§1)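 HCT-116 cells at 2 × 10⁵ cells/mL in DMEM/10% FBS, grown 12 h at 37 °C, then treated 24 h (vehicle DMSO). Lysates quantified by BCA, run on 10% SDS-PAGE, PVDF transfer, blocked in 5% milk/TBST, primary antibodies 4 °C overnight, HRP secondary 2 h, chemiluminescent detection; normalized to β-actin, n = 3.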

HCT-116 [7] = assay: Induction of apoptosis in human HCT116 cells assessed as upregulation of cleaved caspase 9 level at 20 uM incubated for 24 hrs by Western blot analysis; assay type: functional, cell-based; in short: as §1
[8] = Tmax in Sprague-Dawley rat at 25 mg/kg, po measured up to 48 hrs by LC-MS/MS analysis; assay type: ADME, organism-based; details: in vivo
In short: (§2)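 Overnight-fasted male SD rats (250−270 g, n = 3/group), single oral 25 mg/kg in 5% CMC-Na (reference sodium salt in phosphate buffer); plasma at 0.25–48 h (12 timepoints), stored −40 °C; LC−MS/MS with internal-standard calibration 3–3000 ng/mL; parameters fitted by model.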

[9] = Cmax in Sprague-Dawley rat at 25 mg/kg, po measured up to 48 hrs by LC-MS/MS analysis; assay type: ADME, organism-based; set-up: route oral, dose 25 mg/kg, time <=48; details: in vivo
In short: (§3)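 Overnight-fasted male SD rats (about 250−270 g), three per group, single oral 25 mg/kg; test compound suspended in 5% CMC-Na, control as sodium salt in phosphate buffer. Blood sampled 0.25–48 h, plasma by centrifugation, stored −40 °C, quantified by LC−MS/MS against plasma standard curve (3–3000 ng/mL) with internal standard; model-fitted PK parameters.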

[10] = Half life in Sprague-Dawley rat at 25 mg/kg, po measured up to 48 hrs by LC-MS/MS analysis; assay type: ADME, organism-based; details: in vivo; in short: as §3
[11] = MRT(0 to t) in Sprague-Dawley rat at 25 mg/kg, po measured up to 48 hrs by LC-MS/MS analysis; assay type: ADME, organism-based; details: in vivo; in short: as §2
[12] = MRT(0 to infinity) in Sprague-Dawley rat at 25 mg/kg, po measured up to 48 hrs by LC-MS/MS analysis; assay type: ADME, organism-based; details: in vivo; in short: as §2
[13] = Toxicity in BALB/c mouse xenografted with human HCT116 cells assessed as effect on liver tissue at 60 to 90 mg/kg, po administered twice daily for 4 weeks and measured every 3 days by HE staining based assay; assay type: organism-based, HCT-116; details: in vivo, 672 h, dose 60-90 mg/kg
In short: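 Male 5-week BALB/c nude mice (16−18 g), 0.2 mL of 5 × 10⁷ cells/mL HCT-116 injected into right armpit; at ~100 mm³ randomized, 5/group; intragastric 60 or 90 mg/kg twice daily for 4 weeks; tumor volume and body weight every 3 days; after sacrifice heart, liver, spleen, lung, kidney HE-stained.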

Chain of Dual specificity protein kinase CLK2 (P49760 whole entry): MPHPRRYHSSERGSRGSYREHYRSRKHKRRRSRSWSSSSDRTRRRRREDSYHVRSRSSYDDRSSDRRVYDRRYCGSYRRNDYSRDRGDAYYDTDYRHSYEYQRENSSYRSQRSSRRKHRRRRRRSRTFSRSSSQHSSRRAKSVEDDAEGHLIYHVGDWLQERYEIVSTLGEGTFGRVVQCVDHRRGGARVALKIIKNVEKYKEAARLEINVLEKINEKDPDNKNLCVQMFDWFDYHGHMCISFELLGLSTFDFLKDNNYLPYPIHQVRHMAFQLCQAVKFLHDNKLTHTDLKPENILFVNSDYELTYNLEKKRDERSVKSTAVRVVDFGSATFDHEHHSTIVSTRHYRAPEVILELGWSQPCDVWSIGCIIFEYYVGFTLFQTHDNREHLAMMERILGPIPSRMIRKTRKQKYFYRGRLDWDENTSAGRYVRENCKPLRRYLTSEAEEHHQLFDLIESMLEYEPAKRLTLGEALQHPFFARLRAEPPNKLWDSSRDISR

## O=C(NCCO)c1ccc2c(c1)nc(Nc1cccc(Cl)c1)c1ccncc12
[1]
  IC50: 0.0327 µM
L02
  IC50: 96.7 µM
[2]
  inhibition: 96%
HCT-116 [3]
  Activity: 7%
HCT-116 [4]
  viability at 20 µM: 36%
HCT-116 [5]
  Activity: 22.5%
HCT-116 [6]
  Activity: Active
HCT-116 [7]
  Activity: Active
[8]
  Tmax: 2.33 h
[9]
  Cmax: 7.02 µg/mL
[10]
  half-life: 6.67 h
[11]
  MRT last at 48 h: 6.21 h
[12]
  MRT inf: 6.26 h
[13]
  Activity: Non-Toxic

— ChEMBL document CHEMBL4808178 (J Med Chem, 2021)
